From ChEMBL document CHEMBL1125138, “1,3-Dialkyl-3-acyltriazenes, a novel class of antineoplastic alkylating agents” (J Med Chem, 1990)

How the values were obtained:
MCF7 = test: Evaluated for the inhibitory concentration required to cause growth inhibition of MCF-7 breast cell line using the MTT Cytotoxicity Assay; type: functional, cell-based; conditions: Homo sapiens
Procedure, shortened: (§1)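 MTT microculture tetrazolium growth assay on human cell lines and normal fibroblasts. Cells seeded at 1000 cells/well, with compound added 24 h after plating. Cultures then incubated a further 6 days at 37 °C before MTT read-out of growth versus untreated cells.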

WiDr = test: Evaluated for the inhibitory concentration required to cause growth inhibition of WiDR colon cell line using the MTT Cytotoxicity Assay; type: functional, cell-based; conditions: Homo sapiens
Procedure, shortened: (§2)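 MTT cell-growth assay in human cell lines: cells harvested and seeded at 1000 cells/well in 96-well plates. Compound added after 24 h, then cultures incubated a further 6 days at 37 °C. Growth measured with and without agent.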

MX1 [1] = test: Evaluated in vivo for antineoplastic activity against MX-1 mammary carcinoma tumor xenograft in nude mice after administering intra peritoneally 3 injections at a dose of 400 mg/kg; type: functional, Homo sapiens
Procedure, shortened: (§3)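 Nude mice bearing tumor xenografts, run through the NCI Developmental Therapeutics Program. Compound given ip as three injections at 4-day intervals for MX-1 mammary, LX-1 lung and LOX melanoma. Activity read out as % T/C.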

RPMI-7951 = test: Evaluated for the inhibitory concentration required to cause growth inhibition of RPMI7951 melanoma cell line using the MTT Cytotoxicity Assay; type: functional, cell-based; conditions: Homo sapiens; procedure, shortened: as §1
P388 [2] = test: Evaluated in vivo for antineoplastic activity against P388 murine leukemia tumor […] after administering intra peritoneal injection at a dose of 50 mg/kg.; type: functional, Mus musculus
Procedure, shortened: (§4)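 P388 leukemia-bearing mice, run through the NCI Developmental Therapeutics Program. Compound given ip once daily on 5 consecutive days. Activity read out as % T/C.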

NCI-H358 = test: Evaluated for the inhibitory concentration required to cause growth inhibition of H358M cell line of lung using the Microculture Tetrazolium (MTT) Cytotoxicity Assay; type: functional, cell-based; conditions: Homo sapiens; procedure, shortened: as §1
A704 = test: Evaluated for the inhibitory concentration required to cause growth inhibition of A704Rem- renal cell line using the MTT Cytotoxicity Assay; type: functional, cell-based; conditions: Homo sapiens; procedure, shortened: as §1
OVCAR-3 = test: Evaluated for the inhibitory concentration required to cause growth inhibition of OVCAR-3 ovarian cell line using the MTT Cytotoxicity Assay; type: functional, cell-based; conditions: Homo sapiens; procedure, shortened: as §1
[3] = Evaluated in vivo for antineoplastic activity against LX-1 Lung small cell carcinoma tumor xenograft in nude mice after administering intra peritoneally 3 injections at a dose of 200 mg/kg; type: functional, Homo sapiens; procedure, shortened: as §3
NCI-H322M = test: Evaluated for the inhibitory concentration required to cause growth inhibition of H322M cell line of lung using the Microculture Tetrazolium (MTT) Cytotoxicity Assay; type: functional, cell-based; conditions: Homo sapiens; procedure, shortened: as §1
[4] = Evaluated in vivo for antineoplastic activity against LX-1 Lung small cell carcinoma tumor xenograft in nude mice after administering intra peritoneally 3 injections at a dose of 100 mg/kg; type: functional, Homo sapiens; procedure, shortened: as §3
A 172 = test: Evaluated for the inhibitory concentration required to cause growth inhibition of A172Mer- cell line of central nervous system (CNS) using the MTT Cytotoxicity Assay; type: functional, cell-based; conditions: Homo sapiens; procedure, shortened: as §1
CCD 19Lu = test: Evaluated for the inhibitory concentration required to cause growth inhibition of CCD-19Lu fibroblasts cell line using the MTT Cytotoxicity Assay; type: functional, cell-based; conditions: Homo sapiens; procedure, shortened: as §1
[5] = Evaluated in vivo for antineoplastic activity against LOX melanoma amelanotic tumor xenograft in nude mice after administering intra peritoneally 3 injections at a dose of 100 mg/kg; type: functional, Homo sapiens; procedure, shortened: as §3
NCI-H522 (Homo sapiens) = test: Evaluated for the inhibitory concentration required to cause growth inhibition of H522 cell line of lung using the Microculture Tetrazolium (MTT) Cytotoxicity Assay
A498 = test: Evaluated for the inhibitory concentration required to cause growth inhibition of A498Rem- renal cell line using the MTT Cytotoxicity Assay; type: functional, cell-based; conditions: Homo sapiens; procedure, shortened: as §1
[6] = tested on: MAR BEL fibroblasts cell line; test: Evaluated for the inhibitory concentration required to cause growth inhibition of MAR BEL fibroblasts cell line using the MTT Cytotoxicity Assay; type: functional, cell-based; conditions: Homo sapiens; procedure, shortened: as §1
A673 = test: Evaluated for the inhibitory concentration required to cause growth inhibition of A673Mer+ sarcoma cell line using the MTT Cytotoxicity Assay; type: functional, cell-based; conditions: Homo sapiens; procedure, shortened: as §1
HOS-TE85 = test: Evaluated for the inhibitory concentration required to cause growth inhibition of TE85Mer+ sarcoma cell line using the MTT Cytotoxicity Assay; type: functional, cell-based; conditions: Homo sapiens; procedure, shortened: as §1
MX1 [7] = test: Evaluated in vivo for antineoplastic activity against MX-1 mammary carcinoma tumor xenograft in nude mice after administering intra peritoneally 3 injections at a dose of 100 mg/kg; type: functional, Homo sapiens; procedure, shortened: as §3
MX1 [8] = test: Evaluated in vivo for antineoplastic activity against MX-1 mammary carcinoma tumor xenograft in nude mice after administering intra peritoneally 3 injections at a dose of 200 mg/kg; type: functional, Homo sapiens; procedure, shortened: as §3
LOX IMVI = test: Evaluated for the inhibitory concentration required to cause growth inhibition of LOX melanoma cell line using the MTT Cytotoxicity Assay; type: functional, cell-based; conditions: Homo sapiens; procedure, shortened: as §1
NCI-H460 = test: Evaluated for the inhibitory concentration required to cause growth inhibition of H460 cell line of lung using the Microculture Tetrazolium (MTT) Cytotoxicity Assay; type: functional, cell-based; conditions: Homo sapiens; procedure, shortened: as §1
TE-671 = test: Evaluated for the inhibitory concentration required to cause growth inhibition of TE-671 cell line of central nervous system (CNS)using the MTT Cytotoxicity Assay; type: functional, cell-based; conditions: Homo sapiens; procedure, shortened: as §1
DOD-1 = test: Evaluated for the inhibitory concentration required to cause growth inhibition of DOD-1 breast cell line using the MTT Cytotoxicity Assay; type: functional, cell-based; conditions: Homo sapiens; procedure, shortened: as §1
[9] = Evaluated in vivo for antineoplastic activity against LOX melanoma amelanotic tumor xenograft in nude mice after administering intra peritoneally 3 injections at a dose of 200 mg/kg; type: functional, Homo sapiens; procedure, shortened: as §3
[10] = Evaluated in vivo for antineoplastic activity against LOX melanoma amelanotic tumor xenograft in nude mice after administering intra peritoneally 3 injections at a dose of 800 mg/kg; type: functional, Homo sapiens; procedure, shortened: as §3
NCI-H23 = test: Evaluated for the inhibitory concentration required to cause growth inhibition of H23 cell line of lung using the Microculture Tetrazolium (MTT) Cytotoxicity Assay; type: functional, cell-based; conditions: Homo sapiens; procedure, shortened: as §1
SK-MEL-5 = test: Evaluated for the inhibitory concentration required to cause growth inhibition of SK-MEL-5 melanoma cell line using the MTT Cytotoxicity Assay; type: functional, cell-based; conditions: Homo sapiens; procedure, shortened: as §1
OVCAR-4 = test: Evaluated for the inhibitory concentration required to cause growth inhibition of OVCAR-4 ovarian cell line using the MTT Cytotoxicity Assay; type: functional, cell-based; conditions: Homo sapiens; procedure, shortened: as §1
A-427 = test: Evaluated for the inhibitory concentration required to cause growth inhibition of A427Mer- cell line of lung using the MTT Cytotoxicity Assay; type: functional, cell-based; conditions: Homo sapiens; procedure, shortened: as §1
NCI/ADR-RES = test: Evaluated for the inhibitory concentration required to cause growth inhibition of MCF-7ADR breast cell line using the MTT Cytotoxicity Assay; type: functional, cell-based; conditions: Homo sapiens; procedure, shortened: as §1
P388 [11] = test: Evaluated in vivo for antineoplastic activity against P388 murine leukemia tumor […] after administering intra peritoneal injection at a dose of 200 mg/kg.; type: functional, Mus musculus; procedure, shortened: as §4
NCI-H125 = test: Evaluated for the inhibitory concentration required to cause growth inhibition of H125 cell line of lung using the Microculture Tetrazolium (MTT) Cytotoxicity Assay; type: functional, cell-based; conditions: Homo sapiens; procedure, shortened: as §1
[12] = Evaluated in vivo for antineoplastic activity against LOX melanoma amelanotic tumor xenograft in nude mice after administering intra peritoneally 3 injections at a dose of 400 mg/kg; type: functional, Homo sapiens; procedure, shortened: as §3
P388 [13] = test: Evaluated in vivo for antineoplastic activity against P388 murine leukemia tumor […] after administering intra peritoneal injection at a dose of 100 mg/kg.; type: functional, Mus musculus; procedure, shortened: as §4
A549 = test: Evaluated for the inhibitory concentration required to cause growth inhibition of A549Rem- cell line of lung using the MTT Cytotoxicity Assay; type: functional, cell-based; conditions: Homo sapiens; procedure, shortened: as §1
Malme-3M = test: Evaluated for the inhibitory concentration required to cause growth inhibition of MALME-3M melanoma cell line using the MTT Cytotoxicity Assay; type: functional, cell-based; conditions: Homo sapiens; procedure, shortened: as §1
U-251 = test: Evaluated for the inhibitory concentration required to cause growth inhibition of U251 cell line of central nervous system (CNS) using the MTT Cytotoxicity Assay; type: functional, cell-based; conditions: Homo sapiens; procedure, shortened: as §2
P388 [14] = test: Evaluated in vivo for antineoplastic activity against P388 murine leukemia tumor […] after administering intra peritoneal injection on each of 5 consecutive days at a dose of 30.0 mg/kg; type: functional, Mus musculus; procedure, shortened: as §4

Row | SMILES | IC50 (MCF7) [µM] | IC50 (WiDr) [µM] | IC50 (RPMI-7951) [µM] | IC50 (NCI-H358) [µM] | IC50 (A704) [µM] | IC50 (OVCAR-3) [µM] | IC50 (NCI-H322M) [µM] | IC50 (A 172) [µM] | IC50 (CCD 19Lu) [µM] | IC50 (NCI-H522 (Homo sapiens)) [µM] | IC50 (A498) [µM] | IC50 [6] [µM] | IC50 (A673) [µM] | IC50 (HOS-TE85) [µM] | IC50 (LOX IMVI) [µM] | IC50 (NCI-H460) [µM] | IC50 (TE-671) [µM] | IC50 (DOD-1) [µM] | IC50 (NCI-H23) [µM] | IC50 (SK-MEL-5) [µM] | further results
1 | CNC(=O)N(C)/N=N\CCCl | 14 | 14 | 18 | 60 | 35 | 20 | 37 | 27 | 60 | 13 | 20 | 47 | 35 | 26 | 10 | 60 | 55 | 21 | 18 | 13 | T/C (MX1 [1]): -76%; T/C (P388 [2]): 175%; T/C [3]: -66%; T/C [4]: -19%; T/C [5]: 201%; T/C (MX1 [7]): 15%; T/C (MX1 [8]): 1%; T/C [9]: 309%; T/C [10]: 309%; IC50 (OVCAR-4): 20 µM; IC50 (A-427): 18 µM; IC50 (NCI/ADR-RES): 17 µM; T/C (P388 [11]): 297%; IC50 (NCI-H125): 45 µM; T/C [12]: 309%; T/C (P388 [13]): 196%; IC50 (A549): 26 µM; IC50 (Malme-3M): 28 µM; IC50 (U-251): 30 µM
2 | CCOC(=O)N(C)/N=N\CCCl | 16 | 13 | 13 | 50 | 18 | 26 | 14 | 18 | 45 | 10 | 16 | 46 | 20 | 26 | 2.4 | 50 | 34 | 20 | 16 | 10 | T/C (P388 [14]): 175%; IC50 (OVCAR-4): 26 µM; IC50 (A-427): 11 µM; IC50 (NCI/ADR-RES): 17 µM; IC50 (NCI-H125): 30 µM; IC50 (A549): 14 µM; IC50 (Malme-3M): 15 µM; IC50 (U-251): 8 µM
